Measured values published in ChEMBL document CHEMBL2390926, “Identification of novel FLT3 kinase inhibitors” (Eur J Med Chem, 2013).
Active and inactive are the calls of the source. The rule behind the calls is not given here.

Key:
KG-1 = assay: Cytotoxicity against human KG1 cells after 72 hrs by plate reader analysis; format: functional, cell-based; details: KG-1, 72 h
[1] = biological target: Tyrosine-protein kinase SYK (Homo sapiens) (UniProt P43405); assay: Inhibition of SYK (unknown origin) transfected in mouse Ba/F3 cells at 1 uM after 24 hrs; format: cell-based; details: BaF3
[2] = biological target: T1, Non-receptor tyrosine-protein kinase TNK1 (Homo sapiens) (UniProt Q13470); assay: Inhibition of TNK1 (unknown origin) transfected in mouse Ba/F3 cells at 1 uM after 24 hrs; format: cell-based; details: BaF3
T1 sequence (whole entry): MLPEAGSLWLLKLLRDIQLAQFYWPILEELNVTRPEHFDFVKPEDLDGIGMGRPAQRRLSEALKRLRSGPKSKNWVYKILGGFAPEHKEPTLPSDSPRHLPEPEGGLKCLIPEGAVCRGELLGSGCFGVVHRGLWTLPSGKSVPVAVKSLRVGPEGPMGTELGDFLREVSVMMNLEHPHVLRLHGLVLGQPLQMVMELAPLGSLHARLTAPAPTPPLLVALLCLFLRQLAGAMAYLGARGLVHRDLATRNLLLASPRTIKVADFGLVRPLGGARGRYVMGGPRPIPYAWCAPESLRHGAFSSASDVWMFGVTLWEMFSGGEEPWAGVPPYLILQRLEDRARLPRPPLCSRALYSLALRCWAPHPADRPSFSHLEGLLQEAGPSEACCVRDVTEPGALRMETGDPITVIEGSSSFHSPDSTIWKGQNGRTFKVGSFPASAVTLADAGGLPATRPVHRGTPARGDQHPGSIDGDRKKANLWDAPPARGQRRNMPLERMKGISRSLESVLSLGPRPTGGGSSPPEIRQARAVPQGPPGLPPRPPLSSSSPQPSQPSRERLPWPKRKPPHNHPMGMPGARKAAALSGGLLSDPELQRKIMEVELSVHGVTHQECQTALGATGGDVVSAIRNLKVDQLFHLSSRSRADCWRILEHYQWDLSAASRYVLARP

[3] = biological target: Tyrosine-protein kinase Fyn (Homo sapiens) (UniProt P06241); assay: Inhibition of FYN (unknown origin) transfected in mouse Ba/F3 cells at 1 uM after 24 hrs; format: cell-based; details: BaF3
Summary of the method: (§1)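 Kinase specificity panel: each Ba/F3 line transformed with one of 24 tyrosine kinases depends on that kinase to grow. Cells were given compound at 1 or 5 µM for 24 h, with DMSO as comparator. Percentage growth was read by ATP-lite luminescence and reported as mean ± SEM.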

[4] = biological target: Insulin-like growth factor 1 receptor (Homo sapiens) (UniProt P08069); assay: Inhibition of IGF1R (unknown origin) transfected in mouse Ba/F3 cells at 1 uM after 24 hrs; format: cell-based; details: BaF3; summary of the method: as §1
[5] = biological target: T2, Tyrosine-protein kinase Mer (Homo sapiens) (UniProt Q12866); assay: Inhibition of MERTK (unknown origin) transfected in mouse Ba/F3 cells at 1 uM after 24 hrs; format: cell-based; details: BaF3
T2 sequence (whole entry): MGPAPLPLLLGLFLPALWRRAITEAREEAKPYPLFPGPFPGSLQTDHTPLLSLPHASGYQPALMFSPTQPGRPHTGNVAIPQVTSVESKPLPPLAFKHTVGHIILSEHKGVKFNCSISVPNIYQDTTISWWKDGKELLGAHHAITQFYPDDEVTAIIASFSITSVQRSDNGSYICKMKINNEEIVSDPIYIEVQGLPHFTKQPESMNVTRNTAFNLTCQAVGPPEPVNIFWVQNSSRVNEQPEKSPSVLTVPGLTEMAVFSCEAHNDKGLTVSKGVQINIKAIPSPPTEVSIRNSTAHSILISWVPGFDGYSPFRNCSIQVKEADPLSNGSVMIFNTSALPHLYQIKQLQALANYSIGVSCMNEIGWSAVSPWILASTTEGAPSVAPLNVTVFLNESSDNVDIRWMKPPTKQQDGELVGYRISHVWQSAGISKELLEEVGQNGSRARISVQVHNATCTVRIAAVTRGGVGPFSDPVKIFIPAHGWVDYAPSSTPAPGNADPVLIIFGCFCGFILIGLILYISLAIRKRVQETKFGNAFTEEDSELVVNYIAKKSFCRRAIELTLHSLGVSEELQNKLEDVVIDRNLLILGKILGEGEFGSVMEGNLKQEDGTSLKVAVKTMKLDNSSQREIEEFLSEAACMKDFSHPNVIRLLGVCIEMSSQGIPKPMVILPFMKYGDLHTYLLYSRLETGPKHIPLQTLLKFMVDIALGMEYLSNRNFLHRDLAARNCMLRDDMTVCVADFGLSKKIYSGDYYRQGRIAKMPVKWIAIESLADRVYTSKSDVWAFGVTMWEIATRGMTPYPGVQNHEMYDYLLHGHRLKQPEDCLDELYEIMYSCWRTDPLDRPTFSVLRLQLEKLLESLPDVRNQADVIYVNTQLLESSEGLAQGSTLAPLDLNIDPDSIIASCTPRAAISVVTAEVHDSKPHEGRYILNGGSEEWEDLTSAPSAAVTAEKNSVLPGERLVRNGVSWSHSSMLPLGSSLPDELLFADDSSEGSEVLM

[6] = biological target: Tyrosine-protein kinase Yes (Homo sapiens) (UniProt P07947); assay: Inhibition of YES (unknown origin) transfected in mouse Ba/F3 cells at 1 uM after 24 hrs; format: cell-based; details: BaF3
[7] = biological target: Ephrin type-A receptor 7 (Homo sapiens) (UniProt Q15375); assay: Inhibition of EPHA7 (unknown origin) transfected in mouse Ba/F3 cells at 1 uM after 24 hrs; format: cell-based; details: BaF3; summary of the method: as §1
[8] = biological target: Tyrosine-protein kinase HCK (Homo sapiens) (UniProt P08631); assay: Inhibition of HCK (unknown origin) transfected in mouse Ba/F3 cells at 1 uM after 24 hrs; format: cell-based; details: BaF3; summary of the method: as §1
[9] = biological target: Proto-oncogene tyrosine-protein kinase ROS (Homo sapiens) (UniProt P08922); assay: Inhibition of ROS1 (unknown origin) transfected in mouse Ba/F3 cells at 1 uM after 24 hrs; format: cell-based; details: BaF3
[10] = biological target: Tyrosine-protein kinase receptor UFO (Homo sapiens) (UniProt P30530); assay: Inhibition of AXL (unknown origin) transfected in mouse Ba/F3 cells at 1 uM after 24 hrs; format: cell-based; details: BaF3; summary of the method: as §1
[11] = biological target: Vascular endothelial growth factor receptor 3 (Homo sapiens) (UniProt P35916); assay: Inhibition of FLT4 (unknown origin) transfected in mouse Ba/F3 cells at 1 uM after 24 hrs; format: cell-based; details: BaF3; summary of the method: as §1
[12] = biological target: Receptor tyrosine-protein kinase erbB-2 (Homo sapiens) (UniProt P04626); assay: Inhibition of ERBB2 (unknown origin) transfected in mouse Ba/F3 cells at 1 uM after 24 hrs; format: cell-based; details: BaF3; summary of the method: as §1
[13] = biological target: Ephrin type-A receptor 2 (Homo sapiens) (UniProt P29317); assay: Inhibition of EPHA2 (unknown origin) transfected in mouse Ba/F3 cells at 1 uM after 24 hrs; format: cell-based; details: BaF3; summary of the method: as §1
[14] = Cytotoxicity against mouse BA/F3 cells transfected with FLT3-ITD after 24 hrs by plate reader analysis; details: BaF3, 24 h
[15] = biological target: Proto-oncogene tyrosine-protein kinase Src (Homo sapiens) (UniProt P12931); assay: Inhibition of SRC (unknown origin) transfected in mouse Ba/F3 cells at 1 uM after 24 hrs; format: cell-based; details: BaF3
[16] = biological target: Fibroblast growth factor receptor 3 (Homo sapiens) (UniProt P22607); assay: Inhibition of FGFR3 (unknown origin) transfected in mouse Ba/F3 cells at 1 uM after 24 hrs; format: cell-based; details: BaF3; summary of the method: as §1
Chain of Fibroblast growth factor receptor 3 (Homo sapiens) (P22607 23-806 limits assumed): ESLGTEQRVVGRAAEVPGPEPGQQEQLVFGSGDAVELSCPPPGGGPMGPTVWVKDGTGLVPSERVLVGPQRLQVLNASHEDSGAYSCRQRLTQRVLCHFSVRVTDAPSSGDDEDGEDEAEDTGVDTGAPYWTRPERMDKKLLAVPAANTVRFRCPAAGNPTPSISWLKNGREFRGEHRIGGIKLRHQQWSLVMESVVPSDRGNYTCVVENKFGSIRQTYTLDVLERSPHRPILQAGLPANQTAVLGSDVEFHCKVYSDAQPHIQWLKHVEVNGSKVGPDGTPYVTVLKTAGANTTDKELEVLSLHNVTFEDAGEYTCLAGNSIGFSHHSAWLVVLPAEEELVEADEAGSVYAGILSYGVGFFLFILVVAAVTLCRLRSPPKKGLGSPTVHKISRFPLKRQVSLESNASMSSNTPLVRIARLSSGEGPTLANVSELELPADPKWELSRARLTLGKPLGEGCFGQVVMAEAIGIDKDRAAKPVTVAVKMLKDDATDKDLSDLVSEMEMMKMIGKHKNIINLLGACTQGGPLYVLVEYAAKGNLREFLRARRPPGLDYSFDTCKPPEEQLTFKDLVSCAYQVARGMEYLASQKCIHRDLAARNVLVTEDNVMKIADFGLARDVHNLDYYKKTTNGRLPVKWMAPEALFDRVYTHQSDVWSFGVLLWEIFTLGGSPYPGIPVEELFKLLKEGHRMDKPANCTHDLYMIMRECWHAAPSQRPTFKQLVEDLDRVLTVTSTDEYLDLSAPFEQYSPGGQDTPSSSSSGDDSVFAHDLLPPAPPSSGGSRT

Chain of Tyrosine-protein kinase Yes (Homo sapiens) (P07947 2-543 limits assumed): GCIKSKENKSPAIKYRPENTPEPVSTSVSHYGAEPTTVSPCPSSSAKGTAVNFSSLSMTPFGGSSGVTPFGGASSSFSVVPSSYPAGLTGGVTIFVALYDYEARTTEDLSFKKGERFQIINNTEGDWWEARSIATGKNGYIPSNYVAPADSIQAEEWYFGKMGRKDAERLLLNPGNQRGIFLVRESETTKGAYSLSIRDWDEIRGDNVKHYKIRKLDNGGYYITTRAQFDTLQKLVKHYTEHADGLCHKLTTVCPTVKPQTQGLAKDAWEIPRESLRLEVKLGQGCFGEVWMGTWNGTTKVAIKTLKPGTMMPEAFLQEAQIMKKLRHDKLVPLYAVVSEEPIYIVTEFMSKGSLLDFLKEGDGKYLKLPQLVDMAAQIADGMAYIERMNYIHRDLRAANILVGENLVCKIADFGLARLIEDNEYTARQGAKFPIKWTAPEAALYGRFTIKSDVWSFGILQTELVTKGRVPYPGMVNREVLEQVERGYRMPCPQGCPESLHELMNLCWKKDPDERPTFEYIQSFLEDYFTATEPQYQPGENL
Chain of Tyrosine-protein kinase Fyn (Homo sapiens) (P06241 2-537 limits assumed): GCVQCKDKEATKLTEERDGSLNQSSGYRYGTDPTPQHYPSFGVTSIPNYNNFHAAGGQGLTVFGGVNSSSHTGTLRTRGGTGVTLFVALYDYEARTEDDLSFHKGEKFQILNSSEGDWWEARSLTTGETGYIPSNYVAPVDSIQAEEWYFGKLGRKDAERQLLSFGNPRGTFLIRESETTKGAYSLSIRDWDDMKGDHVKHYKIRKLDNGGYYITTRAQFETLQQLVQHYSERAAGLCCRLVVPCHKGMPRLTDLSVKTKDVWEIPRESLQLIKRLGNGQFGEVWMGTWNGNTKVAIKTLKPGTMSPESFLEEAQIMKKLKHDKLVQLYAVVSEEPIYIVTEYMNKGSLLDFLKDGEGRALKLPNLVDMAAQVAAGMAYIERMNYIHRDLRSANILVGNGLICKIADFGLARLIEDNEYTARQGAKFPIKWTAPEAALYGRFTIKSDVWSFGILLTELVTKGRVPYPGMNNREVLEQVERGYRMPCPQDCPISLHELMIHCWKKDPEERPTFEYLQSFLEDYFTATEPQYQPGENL
Chain of Receptor tyrosine-protein kinase erbB-2 (Homo sapiens) (P04626 whole entry): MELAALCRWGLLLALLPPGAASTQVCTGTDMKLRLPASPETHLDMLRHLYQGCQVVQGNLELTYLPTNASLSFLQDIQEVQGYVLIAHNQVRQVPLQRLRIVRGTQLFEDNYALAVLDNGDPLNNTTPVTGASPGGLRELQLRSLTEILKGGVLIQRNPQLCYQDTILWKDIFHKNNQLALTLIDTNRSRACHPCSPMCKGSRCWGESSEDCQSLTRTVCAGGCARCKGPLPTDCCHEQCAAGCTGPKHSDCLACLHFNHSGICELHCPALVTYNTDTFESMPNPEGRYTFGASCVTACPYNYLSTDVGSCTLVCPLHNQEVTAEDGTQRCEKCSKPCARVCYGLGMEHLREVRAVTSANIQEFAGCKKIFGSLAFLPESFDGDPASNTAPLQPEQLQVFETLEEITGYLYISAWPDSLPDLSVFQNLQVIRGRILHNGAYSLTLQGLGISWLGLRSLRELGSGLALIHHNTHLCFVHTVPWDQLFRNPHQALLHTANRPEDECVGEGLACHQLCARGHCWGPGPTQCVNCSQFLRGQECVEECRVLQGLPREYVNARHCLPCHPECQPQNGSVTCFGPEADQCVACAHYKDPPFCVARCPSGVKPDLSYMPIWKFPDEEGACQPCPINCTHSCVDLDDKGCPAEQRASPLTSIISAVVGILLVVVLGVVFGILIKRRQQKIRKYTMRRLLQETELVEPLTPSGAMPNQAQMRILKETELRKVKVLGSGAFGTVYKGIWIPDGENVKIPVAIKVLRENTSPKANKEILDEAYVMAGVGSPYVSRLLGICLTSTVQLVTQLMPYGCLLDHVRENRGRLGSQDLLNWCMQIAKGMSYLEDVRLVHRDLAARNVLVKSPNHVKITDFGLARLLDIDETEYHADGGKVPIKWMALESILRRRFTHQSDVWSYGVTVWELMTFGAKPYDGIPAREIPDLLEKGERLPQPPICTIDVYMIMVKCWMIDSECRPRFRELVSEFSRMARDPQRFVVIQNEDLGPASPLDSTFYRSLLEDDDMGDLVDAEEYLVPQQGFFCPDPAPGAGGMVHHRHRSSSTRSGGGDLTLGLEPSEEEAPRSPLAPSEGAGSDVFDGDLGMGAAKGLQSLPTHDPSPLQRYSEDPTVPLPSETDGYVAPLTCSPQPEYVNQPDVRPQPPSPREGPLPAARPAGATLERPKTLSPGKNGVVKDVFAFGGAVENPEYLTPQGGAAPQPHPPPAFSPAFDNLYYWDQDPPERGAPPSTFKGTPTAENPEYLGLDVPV
Chain of Ephrin type-A receptor 2 (Homo sapiens) (P29317 whole entry): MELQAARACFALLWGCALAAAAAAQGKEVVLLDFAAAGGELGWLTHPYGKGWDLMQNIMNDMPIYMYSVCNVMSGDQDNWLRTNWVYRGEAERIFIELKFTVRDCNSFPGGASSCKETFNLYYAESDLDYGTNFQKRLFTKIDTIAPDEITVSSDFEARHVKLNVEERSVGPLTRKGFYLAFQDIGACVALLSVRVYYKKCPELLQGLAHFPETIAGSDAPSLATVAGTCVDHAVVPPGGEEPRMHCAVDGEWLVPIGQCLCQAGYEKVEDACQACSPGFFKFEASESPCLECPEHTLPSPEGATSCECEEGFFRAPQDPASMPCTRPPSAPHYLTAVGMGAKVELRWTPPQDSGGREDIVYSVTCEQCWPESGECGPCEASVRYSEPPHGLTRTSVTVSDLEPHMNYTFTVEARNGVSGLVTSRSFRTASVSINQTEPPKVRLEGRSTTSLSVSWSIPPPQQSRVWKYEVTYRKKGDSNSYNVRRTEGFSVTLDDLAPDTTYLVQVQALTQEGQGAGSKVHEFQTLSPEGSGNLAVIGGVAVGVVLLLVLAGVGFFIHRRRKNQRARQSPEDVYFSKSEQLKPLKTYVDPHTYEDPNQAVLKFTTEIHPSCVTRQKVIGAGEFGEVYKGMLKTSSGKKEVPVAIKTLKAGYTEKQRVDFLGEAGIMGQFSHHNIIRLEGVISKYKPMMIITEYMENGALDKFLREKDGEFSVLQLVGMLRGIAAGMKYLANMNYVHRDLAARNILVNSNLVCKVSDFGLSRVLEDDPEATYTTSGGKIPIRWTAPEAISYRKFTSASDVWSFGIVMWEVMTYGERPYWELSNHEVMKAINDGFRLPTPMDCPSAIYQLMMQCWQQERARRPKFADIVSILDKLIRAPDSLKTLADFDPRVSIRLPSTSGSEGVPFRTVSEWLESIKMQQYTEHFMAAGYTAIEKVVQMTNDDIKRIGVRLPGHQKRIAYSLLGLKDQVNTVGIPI
Chain of Tyrosine-protein kinase receptor UFO (Homo sapiens) (P30530 whole entry): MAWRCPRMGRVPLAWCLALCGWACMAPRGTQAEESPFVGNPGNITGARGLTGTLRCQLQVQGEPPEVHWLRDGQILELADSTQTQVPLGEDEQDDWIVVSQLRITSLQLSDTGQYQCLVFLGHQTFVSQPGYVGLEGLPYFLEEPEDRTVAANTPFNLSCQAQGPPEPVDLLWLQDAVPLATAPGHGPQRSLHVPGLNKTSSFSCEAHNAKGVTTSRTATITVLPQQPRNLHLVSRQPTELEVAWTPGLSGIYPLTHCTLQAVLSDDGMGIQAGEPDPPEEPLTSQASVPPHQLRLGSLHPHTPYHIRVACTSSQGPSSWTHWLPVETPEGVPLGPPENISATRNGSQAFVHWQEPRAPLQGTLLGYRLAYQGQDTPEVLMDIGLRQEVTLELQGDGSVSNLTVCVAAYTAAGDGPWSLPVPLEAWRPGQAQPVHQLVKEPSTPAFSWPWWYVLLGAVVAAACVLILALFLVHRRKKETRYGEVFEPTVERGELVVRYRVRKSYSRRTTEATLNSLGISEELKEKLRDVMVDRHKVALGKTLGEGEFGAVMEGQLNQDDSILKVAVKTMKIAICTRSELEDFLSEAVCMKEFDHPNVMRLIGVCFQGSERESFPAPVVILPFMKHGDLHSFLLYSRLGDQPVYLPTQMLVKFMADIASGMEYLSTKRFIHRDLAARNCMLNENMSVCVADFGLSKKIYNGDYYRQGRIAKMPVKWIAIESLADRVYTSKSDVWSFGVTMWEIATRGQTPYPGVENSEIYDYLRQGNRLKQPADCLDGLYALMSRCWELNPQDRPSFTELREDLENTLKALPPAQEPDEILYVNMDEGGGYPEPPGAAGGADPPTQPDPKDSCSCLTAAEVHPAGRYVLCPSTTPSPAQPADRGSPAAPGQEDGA

Compound | EC50 (KG-1) [µM] | inhibition [1] | inhibition [2] | inhibition [3] | inhibition [4] | inhibition [5] | inhibition [6] | inhibition [7] | inhibition [8] | inhibition [9] | inhibition [10] | inhibition [11] | inhibition [12] | inhibition [13] | EC50 [14] [µM] | inhibition [15] | inhibition [16]
Cc1cccc(C(=O)Nc2cc(-c3ccc(F)cc3)n[nH]2)c1 | 29 | inactive | inactive | inactive | inactive | inactive | inactive | inactive | inactive | inactive | inactive | inactive | inactive | inactive | 0.296 | inactive | inactive
Cc1ccc(-n2cnc3cc(Nc4nnc(C)c5ccccc45)ccc32)cc1 | 20 | – | – | – | – | – | – | – | – | – | – | – | – | – | 0.717 | – | –
Cc1ccc(-c2cc(NC(=O)c3ccc(F)cc3)[nH]n2)cc1 | 28 | inactive | inactive | inactive | inactive | inactive | inactive | inactive | inactive | inactive | inactive | inactive | inactive | inactive | 0.138 | inactive | inactive
Fc1ccc(-c2n[nH]cc2-c2ccncc2)cc1Cl | 24 | – | – | – | – | – | – | – | – | – | – | – | – | – | 0.405 | – | –
COc1ccc(C(=O)Nc2cc(-c3ccccc3)[nH]n2)cc1 | 15 | inactive | inactive | inactive | inactive | inactive | inactive | inactive | inactive | inactive | inactive | inactive | inactive | inactive | 0.036 | inactive | inactive
